The nature of test [1]: Selectivity ratio of IC50 for TCPTP to IC50 for PTP1B.
In test [2] the target is Secreted effector protein (Yersinia pestis, UniProt O68720). Kind of test: Inhibition of Yersinia pestis YOpH. The gist of the method:
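Phosphatase activity was read at 25 °C with p-NPP at its Km (1.7 mM). The buffer was 50 mM 3,3-dimethylglutarate pH 7.0 with 50 mM NaCl, 1 mM EDTA and 10% DMSO. Initial rates came from hydrolysis at 420 nm, 30 to 150 s after mixing. Percent inhibition was measured and IC50 values were calculated from it.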

In test [3] the target is T1, Tyrosine-protein phosphatase non-receptor type 2 (Homo sapiens, UniProt P17706).
T1 sequence (P17706 whole entry): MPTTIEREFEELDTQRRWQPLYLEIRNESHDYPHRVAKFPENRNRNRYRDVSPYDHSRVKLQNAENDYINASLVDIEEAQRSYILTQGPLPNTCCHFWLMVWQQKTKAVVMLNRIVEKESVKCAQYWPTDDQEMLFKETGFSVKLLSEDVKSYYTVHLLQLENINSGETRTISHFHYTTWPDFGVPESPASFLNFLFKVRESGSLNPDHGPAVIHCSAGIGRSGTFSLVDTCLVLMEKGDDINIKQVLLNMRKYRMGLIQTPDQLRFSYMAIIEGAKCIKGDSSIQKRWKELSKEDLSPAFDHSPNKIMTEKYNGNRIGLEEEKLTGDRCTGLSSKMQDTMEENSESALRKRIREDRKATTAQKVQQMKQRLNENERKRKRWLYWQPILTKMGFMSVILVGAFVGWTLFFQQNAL
Kind of test: Inhibition of TCPTP. In short, it runs like this: (§1)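 Medium: 10% DMSO, 1 mM EDTA, 50 mM NaCl, 50 mM 3,3-dimethylglutarate, pH 7.0. Initial rates taken as absorbance at 420 nm from 30 to 150 s after mixing. IC50 derived from percent inhibition.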

The target in test [4] is T2, Tyrosine-protein phosphatase non-receptor type 1 (Homo sapiens, UniProt P18031).
T2 sequence (P18031 whole entry): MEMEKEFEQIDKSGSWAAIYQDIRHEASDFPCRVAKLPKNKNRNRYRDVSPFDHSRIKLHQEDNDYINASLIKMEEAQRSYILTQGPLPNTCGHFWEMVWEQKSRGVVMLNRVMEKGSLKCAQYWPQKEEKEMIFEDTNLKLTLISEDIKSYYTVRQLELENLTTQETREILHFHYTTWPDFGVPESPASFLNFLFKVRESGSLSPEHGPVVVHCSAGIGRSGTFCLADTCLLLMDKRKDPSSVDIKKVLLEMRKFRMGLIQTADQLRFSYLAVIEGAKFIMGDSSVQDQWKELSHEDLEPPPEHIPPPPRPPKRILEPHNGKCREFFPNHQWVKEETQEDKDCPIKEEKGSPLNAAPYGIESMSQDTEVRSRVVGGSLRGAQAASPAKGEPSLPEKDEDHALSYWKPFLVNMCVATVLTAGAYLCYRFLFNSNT
The test can be described thus: Inhibition of PTP1B. In short, it runs like this: as §1

The target in test [5] is T3, Tyrosine-protein phosphatase non-receptor type 7 (Homo sapiens, UniProt P35236).
T3 sequence (P35236 whole entry): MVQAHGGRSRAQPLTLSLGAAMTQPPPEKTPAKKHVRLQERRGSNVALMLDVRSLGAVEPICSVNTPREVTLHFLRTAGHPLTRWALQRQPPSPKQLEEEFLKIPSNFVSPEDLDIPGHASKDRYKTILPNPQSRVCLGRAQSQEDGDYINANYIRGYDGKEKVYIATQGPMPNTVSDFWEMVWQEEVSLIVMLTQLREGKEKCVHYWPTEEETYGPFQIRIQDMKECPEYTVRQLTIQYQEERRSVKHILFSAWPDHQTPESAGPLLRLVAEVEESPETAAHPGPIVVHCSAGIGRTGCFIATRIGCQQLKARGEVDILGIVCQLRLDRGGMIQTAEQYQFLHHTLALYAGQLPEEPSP
The test can be described thus: Inhibition of HePTP. In short, it runs like this: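 HePTP assayed with 4-methylumbelliferyl phosphate at 174 μM (its measured Km) at 25 °C in 10% DMSO, 1 mM EDTA, 50 mM NaCl, 50 mM 3,3-dimethylglutarate, pH 7.0. Initial rates read as fluorescence (ex 340, em 460 nm) from 0 to 150 s after mixing. IC50 derived from percent inhibition.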

By IC50 is commonly meant the concentration that inhibits the measured activity by half.

Chain of Secreted effector protein (O68720 whole entry): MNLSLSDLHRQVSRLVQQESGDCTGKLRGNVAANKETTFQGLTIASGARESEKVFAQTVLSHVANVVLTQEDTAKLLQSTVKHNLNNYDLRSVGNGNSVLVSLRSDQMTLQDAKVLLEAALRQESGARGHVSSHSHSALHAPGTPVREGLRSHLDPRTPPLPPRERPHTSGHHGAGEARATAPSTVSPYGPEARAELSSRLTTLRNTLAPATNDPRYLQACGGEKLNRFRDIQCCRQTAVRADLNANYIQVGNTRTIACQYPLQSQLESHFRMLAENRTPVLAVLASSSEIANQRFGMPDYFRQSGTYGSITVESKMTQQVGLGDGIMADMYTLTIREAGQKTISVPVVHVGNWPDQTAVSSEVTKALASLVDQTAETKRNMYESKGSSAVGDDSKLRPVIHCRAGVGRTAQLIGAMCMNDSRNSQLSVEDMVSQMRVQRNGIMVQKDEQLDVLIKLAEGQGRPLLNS

As to `O=C(O)C(=O)c1ccc(OCc2ccc(COc3ccc(C(=O)C(=O)O)cc3)c(C(=O)Nc3ccc(Oc4ccccc4)cc3)c2)cc1`, in test [1], the Ratio IC50 was less than 2. The IC50 in test [2] amounted to 0.24 µM.
With `O=C(O)C(=O)c1ccc(OCc2ccc(COc3ccc(C(=O)C(=O)O)cc3)c(C(=O)Nc3ccc(Oc4ccc(F)cc4F)cc3)c2)cc1`, it took 0.91 µM to reach half-maximal inhibition in test [2] (IC50).
The same measure, in the same setting: the result for `Cc1ccccc1Oc1ccc(NC(=O)c2cc(COc3ccc(C(=O)C(=O)O)cc3)ccc2COc2ccc(C(=O)C(=O)O)cc2)cc1` reads 0.23 µM.
Regarding `O=C(O)C(=O)c1ccc(OCc2ccc(COc3ccc(C(=O)C(=O)O)cc3)c(C(=O)Nc3ccc(Oc4ccc(-c5ccccc5)cc4)cc3)c2)cc1`, the half-inhibitory concentration (IC50) in test [3] amounted to 6.5 µM; in test [4] it was 0.22 µM; in test [5], 21 µM; in test [2], 0.03 µM.
In test [2], `O=C(O)C(=O)c1ccc(OCc2ccc(COc3ccc(C(=O)C(=O)O)cc3)c(C(=O)Nc3ccc(Oc4cccc(F)c4)cc3)c2)cc1` registered a half-inhibitory concentration (IC50) of 0.22 µM.
In the case of `CCCCCCc1ccc(Oc2ccc(NC(=O)c3cc(COc4ccc(C(=O)C(=O)O)cc4)ccc3COc3ccc(C(=O)C(=O)O)cc3)cc2)cc1`, the IC50 in test [3] is 2.3 µM; in test [4], 1.2 µM; in test [5] it was 28 µM; in test [2] it was 0.09 µM.
On the same counts, the results for `CCc1ccc(Oc2ccc(NC(=O)c3cc(COc4ccc(C(=O)C(=O)O)cc4)ccc3COc3ccc(C(=O)C(=O)O)cc3)cc2)cc1` are 3.5 µM, 0.49 µM, 52 µM and 0.07 µM.
Regarding `O=C(O)C(=O)c1ccc(OCc2ccc(COc3ccc(C(=O)C(=O)O)cc3)c(C(=O)Nc3cccc(OCc4ccccc4)c3)c2)cc1`, the midpoint of inhibition in test [2], the IC50, lay at 0.1 µM.
On the same count and under the same terms, the result for `COc1ccc(Oc2ccc(NC(=O)c3cc(COc4ccc(C(=O)C(=O)O)cc4)ccc3COc3ccc(C(=O)C(=O)O)cc3)cc2)cc1` reads 1.1 µM; that for `Cc1ccc(Oc2ccc(NC(=O)c3cc(COc4ccc(C(=O)C(=O)O)cc4)ccc3COc3ccc(C(=O)C(=O)O)cc3)cc2)cc1`, 0.19 µM.
The same measure, in the same setting: the result for `O=C(O)C(=O)c1ccc(OCc2ccc(COc3ccc(C(=O)C(=O)O)cc3)c(C(=O)Nc3ccc(Oc4ccc(Cl)c(Cl)c4)cc3)c2)cc1` reads 0.21 µM.
Same read-out and setting: the value for `CCCCc1ccc(Oc2ccc(NC(=O)c3cc(COc4ccc(C(=O)C(=O)O)cc4)ccc3COc3ccc(C(=O)C(=O)O)cc3)cc2)cc1` was 0.2 µM.
`CC(C)c1ccc(Oc2ccc(NC(=O)c3cc(COc4ccc(C(=O)C(=O)O)cc4)ccc3COc3ccc(C(=O)C(=O)O)cc3)cc2)cc1` had a concentration for half-maximal inhibition (IC50) in test [2] of 0.8 µM.
`O=C(O)C(=O)c1ccc(OCc2ccc(COc3ccc(C(=O)C(=O)O)cc3)c(C(=O)Nc3ccc(Oc4ccc(SC(F)(F)F)cc4)cc3)c2)cc1`: the IC50 was determined as 4 µM in test [3], 1.6 µM in test [4], 53 µM in test [5] and 0.05 µM in test [2].
With `CSc1ccc(Oc2ccc(NC(=O)c3cc(COc4ccc(C(=O)C(=O)O)cc4)ccc3COc3ccc(C(=O)C(=O)O)cc3)cc2)cc1`, the IC50 in test [2] was determined as 0.11 µM.
Same read-out and setting: the result for `N#Cc1ccc(Oc2ccc(NC(=O)c3cc(COc4ccc(C(=O)C(=O)O)cc4)ccc3COc3ccc(C(=O)C(=O)O)cc3)cc2)cc1` reads 1.3 µM; that for `O=C(O)C(=O)c1ccc(OCc2ccc(COc3ccc(C(=O)C(=O)O)cc3)c(C(=O)Nc3ccc(Oc4ccc(F)cc4)cc3)c2)cc1`, 0.11 µM.

The record behind these values is ChEMBL document CHEMBL1240524, “A focused library of protein tyrosine phosphatase inhibitors” (J Med Chem, 2010).
